How the values were obtained:
[1] = Solubility of the compound in soybean lipoxygenase assay buffer at pH 7.4 at >50 uM; type: physicochemical
[2] = Cytotoxicity against human HT-29 cells expressing NF-kappaB-hrGFP assessed as highest non-cytotoxic dose for 100% cell survival after 24 hrs by MTT assay; type: cell-based; conditions: read-out: Activity
Procedure, shortened: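 HT-29 cells stably carrying pNF-κB-hrGFP, seeded at 0.5 × 10^6/mL in DMEM with 10% FBS, grown 24 h at 37 °C, 5% CO2. Compounds added in DMSO (<0.5% v/v final) at 12.5–400 µM for 24 h. Viability by MTT reduction (2 h), formazan dissolved in DMSO/glycine buffer, read at 560 nm.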

HT-29 [3] = assay: Inhibition of TNFalpha-induced NF-kappaB activation expressed in human HT-29 cells coexpressing hrGFP at 100 uM after 24 hrs by propidium iodide staining-based flow cytometric analysis relative to control; type: cell-based
Procedure, shortened: (§1)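 HT-29 cells stably expressing NF-κB-driven hrGFP given compound (DMSO <0.5%) for 2 h at the maximum non-cytotoxic concentration, then TNF-α at 3 ng/mL final for 18–24 h. Cells trypsinised and stained with propidium iodide; 5000 events gated on FSC/SSC. The %GFP-positive among PI-excluding live cells is normalised to TNF-α/DMSO control, ± SD.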

HT-29 [4] = assay: Pro-inflammatory activity in NFkappaB-GFP transfected human HT-29 cells at 25 to 400 uM after 24 hrs by propidium iodide staining-based flow cytometric analysis; type: ADME, cell-based; conditions: ht-29, 24 h
Procedure, shortened: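 Reporter HT-29-NF-κB-hrGFP cells given compound alone, without TNF-α, for 18–24 h at 37 °C after the same 2 h pre-incubation. GFP-positive live (propidium iodide-excluding) cells counted by flow cytometry; IL-8 in supernatant measured by bead-based flow cytometry.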

[5] = Cytotoxicity against mouse […] cells after 48 hrs by MTT assay; type: cell-based
Procedure, shortened: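 J774 macrophages in DMEM (4 mM L-glutamine, 10% heat-inactivated FBS) were seeded at 1 × 10^5 cells/well and grown for 48 h at 37 °C, 5% CO2. They were then exposed to compounds at 25–400 µM for 48 h. MTT (0.1 mg/mL final) was added for 3 h, formazan was dissolved in DMSO/glycine buffer pH 10.5, and absorbance was read at 560 nm to give an IC50.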

HT-29 [6] = assay: Inhibition of NF-kappaB activation expressed in human HT-29 cells assessed as inhibition of TNFalpha-stimulated IL8 release at 100 uM after 24 hrs by flow cytometric analysis relative to control; type: cell-based
Procedure, shortened: (§2)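 Reporter HT-29-NF-κB-hrGFP cells pretreated 2 h with compound (DMSO <0.5%) at the highest concentration with 100% survival, then stimulated with TNF-α (3 ng/mL final) for 18–24 h at 37 °C. IL-8 in clarified supernatant measured by flow cytometric bead assay (500 events). Expressed as % of TNF-α/DMSO control ± SD; thalidomide as reference.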

Glycine max [7] = assay: Inhibition of soybean lipoxygenase using arachidonic acid as substrate at 50 uM
Procedure, shortened: (§3)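 Soybean 15-lipoxygenase kit assay, arachidonic acid substrate, H2O2 as lipoxygenating agent in 0.1 M Tris-HCl pH 7.4. Single-point screen at 50 µM. IC50 found by varying concentration over 10–100 µM. Quercetin at 4 µM as positive control; duplicate means; Student t-test.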

Glycine max [8] = assay: Inhibition of soybean lipoxygenase using arachidonic acid as substrate at 4 uM
Procedure, shortened: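 Soybean lipoxygenase-15 screening kit with arachidonic acid as substrate and H2O2 as lipoxygenating agent in 0.1 M Tris-HCl, pH 7.4. Values are % inhibition, means of duplicate determinations, Student t-test.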

HT-29 [9] = assay: Inhibition of TNFalpha-induced NF-kappaB activation expressed in human HT-29 cells coexpressing hrGFP at 400 uM after 24 hrs by propidium iodide staining-based flow cytometric analysis relative to control; type: cell-based; procedure, shortened: as §1
HT-29 [10] = assay: Inhibition of NF-kappaB activation expressed in human HT-29 cells assessed as inhibition of TNFalpha-stimulated IL8 release at 200 uM after 24 hrs by flow cytometric analysis relative to control; type: cell-based; procedure, shortened: as §2
HT-29 [11] = assay: Inhibition of TNFalpha-induced NF-kappaB activation expressed in human HT-29 cells coexpressing hrGFP at 200 uM after 24 hrs by propidium iodide staining-based flow cytometric analysis relative to control; type: cell-based; procedure, shortened: as §1
HT-29 [12] = assay: Inhibition of NF-kappaB activation expressed in human HT-29 cells assessed as inhibition of TNFalpha-stimulated IL8 release at 400 uM after 24 hrs by flow cytometric analysis relative to control; type: cell-based; procedure, shortened: as §2
HT-29 [13] = assay: Inhibition of NF-kappaB activation expressed in human HT-29 cells assessed as inhibition of TNFalpha-stimulated IL8 release at 20 uM after 24 hrs by flow cytometric analysis relative to control; type: cell-based; procedure, shortened: as §2
[14] = Induction of NO release in 0.1 M Tris-HCl and 0.1 mM DTPA at pH 7.4 measured for 20 mins in presence of cysteine; type: physicochemical; conditions: buffer, pH 7.4, 20 min
Procedure, shortened: (§4)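 Electrochemical NO detection with an ISO-NOP sensor. Compounds in DMSO added to 0.1 M Tris-HCl, 0.1 mM DTPA at pH 7.4 or 8.3. Cysteine (300 or 100 µM) added and NO recorded for 20 min at 25 or 37 °C; compound:Cys ratio 1:1 at 25 °C, with 3:1 and 37 °C runs also made.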

HT-29 [15] = assay: Inhibition of TNF-alpha-induced NFkappaB activation expressed in human HT-29 cells coexpressing hrGFP at 20 uM after 24 hrs by propidium iodide staining-based flow cytometric analysis relative to control; type: cell-based; procedure, shortened: as §1
Mus musculus = assay: Analgesic activity in albino mouse assessed as inhibition of acetic acid-induced abdominal constriction at 100 umol/kg, po administered 1 hr before acetic acid challenge measured after 60 mins relative to control; type: functional; conditions: Abdomen
Procedure, shortened: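 Albino mice of both sexes (18–23 g) were dosed orally as a suspension in 5% arabic gum in saline, with vehicle controls. After 1 h they received 0.6% acetic acid ip (0.1 mL/10 g). Constrictions were counted for 20 min starting 10 min after injection. Data are % inhibition vs vehicle, mean ± SEM, Student t-test.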

[16] = Inhibition of soybean lipoxygenase using arachidonic acid as substrate; set-up: species or system Glycine max; procedure, shortened: as §3
Rattus norvegicus = assay: Antiinflammatory activity in albino rat assessed as inhibition of carrageenan-induced paw edema at 100 umol/kg, po administered 1 hr before carrageenan challenge measured after 3 hrs by plethysmometric analysis relative to control; type: functional
Procedure, shortened: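 Albino rats of both sexes (150–200 g) were dosed orally as a suspension in 1% Tween 80 in saline, with vehicle controls. After 1 h, 0.1 mL 1% carrageenan or saline was injected subplantar. Paw volume was read by glass plethysmometer at 3 h. Edema = carrageenan-paw minus saline-paw volume; % inhibition vs vehicle; Student t-test.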

[17] = Induction of NO release in 0.1 M Tris-HCl and 0.1 mM DTPA at pH 8.3 measured for 20 mins in presence of cysteine; type: physicochemical; conditions: buffer, pH 8.3, 20 min; procedure, shortened: as §4
Salmonella typhimurium [18] = assay: Induction of mutagenesis in Salmonella Typhimurium TA98 assessed as number of revertants at 3.1 to 250 ug/plate in absence of mouse liver S9 fraction; type: toxicity, organism-based; conditions: salmonella enterica subsp. enterica serovar typhimurium
Procedure, shortened: (§5)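 S. typhimurium TA98, plate incorporation on minimal glucose (Vogel-Bonner) agar. Compounds were in DMSO, dosed in triplicate with a top non-toxic dose of 250 or 350 µg/plate. Runs were without S9 (positive control 4-nitro-o-phenylenediamine, 20 µg/plate) or with 500 µL Aroclor-induced mouse liver S9 (positive control 2-aminofluorene, 10 µg/plate), plus a DMSO control. Revertants were counted manually; mutagenic means ≥2-fold spontaneous revertants at two consecutive doses.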

Salmonella typhimurium [19] = assay: Induction of mutagenesis in Salmonella Typhimurium TA98 assessed as number of revertants at 3.1 to 250 ug/plate in presence of mouse liver S9 fraction; type: toxicity, organism-based; conditions: salmonella enterica subsp. enterica serovar typhimurium; procedure, shortened: as §5

Row | SMILES | MNTC at 24 h [2] [µM] | NF-kappaB activity (% of TNF-alpha control) (HT-29 [3]) [%] | Activity (HT-29 [4]) | IC50 [5] [µM] | inhibition (HT-29 [6]) [%] | inhibition (Glycine max [7]) [%] | NF-kappaB activity (GFP-positive cells), % of TNF-alpha control (HT-29 [9]) [%] | inhibition (HT-29 [12]) [%] | Activity [14] [nM/min] | further results
1 | Cc1[nH]cnc1C(=O)N/N=C/c1no[n+]([O-])c1C | 100 | 126 | Non-toxic | > 400 | 103 | 27 |  |  |  | solubility [1]: Insoluble
2 | O=c1c(O)c(-c2ccc(O)c(O)c2)oc2cc(O)cc(O)c12 |  |  |  |  |  |  |  |  |  | inhibition (Glycine max [8]): 35%
3 | O=C1CCC(N2C(=O)c3ccccc3C2=O)C(=O)N1 (stereo not given) [THALIDOMIDE] | 100 | 126 | Non-toxic | > 400 | 63 |  | 116 | 57 |  | inhibition (HT-29 [10]): 77%; inhibition (HT-29 [11]): 114%
4 | O=S(=O)(c1ccccc1)c1no[n+]([O-])c1S(=O)(=O)c1ccccc1 | 20 |  | Non-toxic |  |  |  |  |  | 3700 | inhibition (HT-29 [13]): 6%; inhibition (HT-29 [15]): 6%
5 | Cc1c(C(=O)N/N=C/c2ccc(C(=O)O)cc2)no[n+]1[O-] | 400 |  | Non-toxic | > 400 |  | 74 | 125 | 53 | 1.04 | inhibition in vivo at 100 µmol/kg (Mus musculus): 0%; IC50 [16]: 35 µM; inhibition in vivo at 100 µmol/kg (Rattus norvegicus): 16%; Activity [17]: 0.19 nM/min; Activity (Salmonella typhimurium [18]): Non-toxic; Activity (Salmonella typhimurium [19]): Non-toxic

Source: ChEMBL document CHEMBL1955718, “Discovery of new orally effective analgesic and anti-inflammatory hybrid furoxanyl N-acylhydrazone derivatives” (Bioorg Med Chem, 2012)
